procasp3 activ = activates human procaspase-3 | P42574 | recombinant procaspase-3 D3A, Ac-DEVD-pNA absorbance 405 nm | activation, % at 8.5 µM | hit rate 0.11% among 330,000 | AID 463141;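 active means activation above the mean of all tested compounds plus 3 SD, cut at about 21% in these data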
Target sequence (P42574 whole entry D9A/D28A/D175A): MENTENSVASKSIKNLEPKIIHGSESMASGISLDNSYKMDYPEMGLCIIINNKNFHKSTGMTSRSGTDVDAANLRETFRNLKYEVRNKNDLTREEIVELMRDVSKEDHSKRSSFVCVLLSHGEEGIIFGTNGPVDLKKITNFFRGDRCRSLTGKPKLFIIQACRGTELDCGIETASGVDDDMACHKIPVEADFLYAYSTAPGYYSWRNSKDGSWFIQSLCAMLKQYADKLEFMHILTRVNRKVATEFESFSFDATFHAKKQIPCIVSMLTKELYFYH
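Evaluation: percent activation relative to control range; Material: Procaspase-3 D3A mutant, all three cleavage aspartates alanine; Compound: single dose, 8.5 µM nominal compound, 0.8% DMSO; Replication: one well per compound; Signal: absorbance at 405 nm, 0 and 120 min; Schedule: 1 h preincubation plus 2 h reaction at 25 °C.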
procasp7 counter = counter-screen: procaspase-7 (human) activation; activation, % at 8.5 µM; hit rate 0.093% among 330,000; P55210; recombinant procaspase-7, Ac-DEVD-pNA absorbance 405 nm; D23A/D198A/D206A triple mutant, cannot self-cleave; scale: DMSO 0, 5 µM enzyme 100;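 active means percent activation above the screen-wide mean plus 3 SD, cut at about 25% in these data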
Target sequence (P55210 whole entry D23A/D198A/D206A): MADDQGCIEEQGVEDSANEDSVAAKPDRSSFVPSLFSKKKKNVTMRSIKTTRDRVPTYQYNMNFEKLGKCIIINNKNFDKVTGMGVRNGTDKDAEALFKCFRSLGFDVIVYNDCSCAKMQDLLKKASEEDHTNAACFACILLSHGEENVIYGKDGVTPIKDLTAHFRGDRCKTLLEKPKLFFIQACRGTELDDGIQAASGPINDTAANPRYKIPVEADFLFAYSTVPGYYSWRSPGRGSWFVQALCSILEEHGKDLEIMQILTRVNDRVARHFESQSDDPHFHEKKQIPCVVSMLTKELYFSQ
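Assay system: Uncleavable procaspase-7 mutant enzyme | Input: 2 µM procaspase-7 mutant as dispensed | Timing: 1 h compound preincubation, 2 h substrate cleavage, 25 °C | Repeats: One well per compound | Control set: DMSO wells as 0%, DMSO with 5 µM added PC-7 as 100% | Technique: Epi-absorbance of released pNA at 405 nm, two timepoints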
LANA-H2A inh = blocks KSHV LANA binding to histone H2A/H2B; Q9QR71; cell-free LANA-H2A/H2B peptide, fluorescence polarization; inhibition, % (no concentration beside the values); hit rate 0.6% among 320,000; AID 2629; in the data active means inhibition mostly above about 10%, no sharp cut-off; inactive means mostly below about 6.7%
ASAP1 inh = blocks human ASAP1-stimulated Arf1 GTP hydrolysis; Q9ULH1; inhibition, % at 16.5 µM; hit rate 0.19% among 360,000; GDP FP detection; in the data active means inhibition above about 25%
CR mimetic SO = caloric restriction mimetics inhibiting age-related superoxide in yeast | S. cerevisiae aged cells, superoxide DHE fluorescence; stronger effect = lower value | superoxide response (% of plate mean), % at 10 µM | hit rate 0.18% among 330,000;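 active means superoxide response under a set limit, about three screen SD below normal, cut at about 65% in these data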;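 further: yeast aged for seven days with compound at 30 °C before DHE staining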
ARFGAP1 inh = inhibitors of rat ARFGAP1. inhibition, % at 16.5 µM. hit rate 0.26% among 360,000. Arfgap1-stimulated ARF1 GTP hydrolysis, GDP FP detection;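 active means inhibition above a per-plate limit, mean inhibition of low control wells plus 3 SD, cut at about 25% in these data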
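system = rat Arfgap1 catalytic domain, aa 1-136 | technique = FP, GDP Alexa 633 tracer displaced from anti-GDP antibody, 620/688 nm | compound = one concentration, 16.5 µM, DMSO 1.26% | medium = HEPES-based buffer, pH 7.5 | timing = compound-enzyme preincubation 20 min, reaction 120 min, detection 60 min, 25 °C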
Hits are given with their value; . = inactive; / = not tested or not shown; + = active, no number. Most compounds without a hit are left out; they make up all but 1.2% or so of the library.

SMILES | procasp3 activ | procasp7 counter | LANA-H2A inh | ASAP1 inh | CR mimetic SO | ARFGAP1 inh
O=C(CCN1CCN(Cc2ccccc2)CC1)NNC(=O)Nc1cccc([N+](=O)[O-])c1 | / | / | 16.0 | . | . | .
C=CCn1c(SCCC)nc(O)cc1=O | . | . | 15.6 | . | . | .
COc1ccc(Cl)cc1NC(=O)c1nnn(CC(=O)Nc2ccc(OC)c(OC)c2)c1N | . | . | . | . | . | .
CN1CCc2c(sc(/N=C/c3c[nH]c4ccccc34)c2C#N)C1 | . | . | 38.3 | . | . | .
N#Cc1cc2c([nH]c1=O)CCCC2 | . | . | 9.1 | . | . | .
Cc1cc(C)cc(S(=O)(=O)c2cnc3ccccc3n2)c1 | . | . | 13.8 | . | . | .
N#Cc1cnc(NN)nc1 | . | . | 165.3 | . | . | .
CCN(C[C@H]1N[C@@](CC)(C(=O)OC)[C@H]2C(=O)N(Cc3ccccc3)C(=O)[C@@H]12)S(=O)(=O)c1ccc(C)cc1 | . | . | + | . | . | .
COc1ccccc1Cc1c(-c2ccc(C#N)cc2)nc2ccc(C)cn12 | / | / | / | . | / | .
CCCOC(=O)NC(CC)COC(=O)Nc1cc(C)ccc1C (stereo not drawn) | . | . | 45.6 | . | . | .
CCOC(=O)N1CCC(N2CCCC(C(=O)c3ccc4cc(OC)ccc4c3)C2)CC1 (stereo not drawn) | . | . | . | . | . | .
C[C@H](NC(N)=O)C(=O)Nc1ccc(OCc2ccccc2)cc1 | . | . | 12.3 | . | . | .
Cc1ccc(C)c(N(CC(N)=O)S(C)(=O)=O)c1 | . | . | . | . | . | .
O=C(CSc1nc2[nH]ncc2c(=O)[nH]1)Nc1ccccc1F | . | . | . | . | . | .
COc1ccc(NC(C)=O)c([N+](=O)[O-])c1[N+](=O)[O-] | / | / | / | . | / | .
COc1ccc(CN2CCN(c3cccc(C)c3C)CC2)cc1OC | . | . | . | . | . | 33.6
CCCCOC(=O)Nc1cc(Cl)ccc1C | . | . | . | . | . | .
COc1ccc(Cl)cc1NC(=O)CN(C)C(=O)/C=C/c1ccco1 | . | . | . | . | . | .
O=C(Nc1cccnc1)c1cc(-c2ccccc2O)on1 | . | . | . | . | . | .
O=C1c2cccc3cc([N+](=O)[O-])cc(c23)C(=O)N1CCN1CCCC1 | / | / | / | . | / | .
O=C(Nc1cccnc1)c1cc(-c2cccs2)on1 | . | . | 91.8 | . | . | .
O=C(COC(=O)c1cccnc1Cl)Nc1ccc(N2CCOCC2)cc1 | / | / | / | . | / | .
CC1(C)Cc2c(cnn2-c2ccc(F)cc2)C(NC(=O)Cn2cncn2)C1 (stereo not drawn) | . | . | 50.8 | . | . | .
CCOC(=O)C1CCN(C(=O)c2ccc(N3CCOCC3)c([N+](=O)[O-])c2)CC1 | . | . | 20.8 | . | . | .
COc1ccccc1OCc1nc2ccccc2n1C | . | . | . | . | . | .
SMILES | procasp3 activ | procasp7 counter | LANA-H2A inh | ASAP1 inh | CR mimetic SO | ARFGAP1 inh
O=C(COC(=O)c1cccnc1Cl)Nc1ccc(N2CCCCC2)cc1 | . | . | + | . | . | .
O=C1CCCC(O)=C1C=Nc1ccc(O)cc1 | . | . | 16.7 | . | . | .
N#Cc1c(NC(=O)c2cnccn2)sc2c1CCCC2 | . | . | 19.3 | . | . | .
CC(=O)Nc1cccc(NC(=O)CSc2n[nH]c(-c3ccccc3)n2)c1 | . | . | 20.2 | . | . | .
Cc1noc(C)c1CSCC(=O)N(C)CC(=O)Nc1ccccc1C(F)(F)F | . | . | . | . | . | .
Cc1oc(-c2cccs2)nc1CN1CCC(CO)(CCOc2ccccc2)CC1 | . | . | 13.4 | . | . | .
CC(C)CN1CCN(Cc2ccc(CN3CCCCC3)s2)CC1CCO (stereo not drawn) | . | . | 41.4 | . | . | .
O=C(O)c1cccc(NC(=O)c2ccccc2NC(=O)c2ccccc2F)c1 | . | . | 16.7 | . | . | .
O=S(=O)(c1cnc[nH]1)N1CCN(c2ccc(F)cc2)CC1 | . | . | 110.8 | . | . | .
COC(=O)c1cn(CC(=O)Nc2ccc(F)cc2)c2ccccc12 | . | . | 12.1 | . | . | .
NC(=O)C1CCN(c2nc(-c3ccccc3-c3ccccc3)cs2)CC1 | . | . | . | . | . | .
Cc1cccnc1Nc1nc(-c2ccccc2)cs1 | . | . | 23.0 | . | . | .
COc1ccc(C(=O)N2CCC3(CC2)NCCc2[nH]cnc23)cc1 | . | . | . | . | . | .
O=C(Nc1ccccc1C(=O)N1CCCC1)c1ccc(Cl)cc1Cl | . | . | 18.3 | . | . | .
COc1cc(Cl)ccc1OCc1cc(C(=O)NC2CCc3ccccc32)no1 (stereo not drawn) | . | . | 28.7 | . | . | .
Cc1cc2c(cc1S(=O)(=O)CCC(=O)N1CC(C)CC(C)C1)OCC(=O)N2 (stereo not drawn) | . | . | . | . | . | .
CCN(Cc1ccccc1)C(=O)Cn1c(=O)n(CC(=O)N2CCCCC2)c(=O)c2sccc21 | . | . | . | . | . | .
COc1ccc(-c2cc(C(=O)Nc3ccc(Br)cc3)no2)cc1 | . | . | . | . | . | .
COCCC1CCCCN1C(=O)c1cc(COc2ccc(C)nc2)on1 (stereo not drawn) | . | . | 45.1 | . | . | .
O=C(NC1CCCCCC1)c1ccc(-n2cnnc2)cc1 | . | . | . | . | . | .
Cn1c(=O)c2cc(NC(=S)NC3CCCCC3)ccc2n1-c1ccccc1 | / | / | / | . | / | .
Cc1ccc(N(CC(=O)NCc2ccc(F)cc2)C(=O)CCC(=O)Nc2ccccn2)cc1C | . | . | 26.4 | . | . | .
C=CCNc1nc(NCCNC(C)=O)c2sc(-c3ccccc3)cc2n1 | / | / | / | . | / | .
COCCN1Cc2cc(C(=O)OC)c3c(c2C1=O)c1cc(F)ccc1n3S(=O)(=O)c1ccc(C)cc1 | / | / | / | . | / | .
Cn1ccc2c(N3CCCCCCC3)cc3c(c21)C1CCC3O1 (stereo not drawn) | / | / | / | . | / | .
SMILES | procasp3 activ | procasp7 counter | LANA-H2A inh | ASAP1 inh | CR mimetic SO | ARFGAP1 inh
CCN(C[C@H]1N[C@@](Cc2ccccc2)(C(=O)OC)[C@H]2C(=O)N(C)C(=O)[C@@H]12)S(=O)(=O)c1ccc(OC)cc1 | . | . | + | . | . | .
N#Cc1c(NC(=O)c2cccnc2)sc2c1CCC2 | . | . | . | . | . | .
CCN(CC)C1=C(Cl)C(=O)C(Cl)C12OCCO2 (stereo not drawn) | . | . | 12.4 | . | . | .
CCOC(=O)C1CCCN(C(=O)c2cc(COc3ccc(C)nc3)on2)C1 (stereo not drawn) | / | / | 18.1 | . | . | .
O=C(Nc1ccccc1Oc1ccsc1C(=O)O)c1ccccc1F | . | . | 97.9 | . | . | .
CN(CC(=O)Nc1ccc(F)cc1)C(=O)c1ccc2ccccc2n1 | / | / | / | . | / | .

Screening results as filed in PubChem BioAssay.
